Measurements gathered from unrelated publications.
Compare with care: the assays were run in different laboratories.
Target: D(1A) dopamine receptor (DRD1, Homo sapiens, UniProt P21728)

For `Cc1c(N2CCNCC2)nc2ccc(Br)cc2c1C(=O)NC[C@H](CCC(=O)O)c1ccccc1Cl`, the inhibition was 31.6% (ligand displacement; 10 µM).
For `CC(Cc1ccccc1)NCCn1cnc2c1c(=O)n(C)c(=O)n2C` (stereo not drawn), the inhibition was 8% (ligand displacement; radioligand; 10 µM).
With `COc1ccc(S(=O)(=O)N2CCCCC2)cc1C` the inhibition was under 30% (ligand displacement; radioligand; 10 µM).
`C[C@H](C(=O)N[C@H]1COc2ccccc2[C@@H]1S(C)(=O)=O)c1ccc(F)cc1` has an inhibition of -6% (cell-free assay; 10 µM).
The inhibition of `Cn1cncc1[C@@](O)(COc1ccc(C#N)cc1-c1ccc(OC(F)(F)F)cc1)c1ccc(C#N)cc1` is reported as 19% (ligand displacement; 10 µM).
`Nc1ncc(-c2nc(N3CCOCC3)nc(N3CCOCC3)n2)c(C(F)F)n1` gave a remaining signal of 90.9% (cell-free assay; radioligand; 10 µM).
With `CN(CCN1CCC(OC(=O)Nc2ccccc2-c2ccccc2)CC1)C(=O)c1ccc(CN2CCC(C(N)=O)CC2)cc1` the inhibition was 1% (ligand displacement; radioligand; 1 µM).
With `CC(C)N1CCC[C@H]1CNC(=O)c1cn(C2CCCC2)c(=O)c2c1c1ccccc1n2C` the inhibition was 5% (ligand displacement; radioligand; 10 µM).
The inhibition of `CCN(CC)CCCC[C@H](NC(=O)[C@H](CC(C)C)NC(=O)[C@H](C)NC(=O)[C@H](Cc1ccccc1)NC(=O)c1ccc(C(C)(C)C)cc1)C(=O)N[C@@H](CO)C(=O)OC` is reported as 4% (ligand displacement; radioligand; 10 µM).
With `c1ccc(C(NCCNC(c2ccccc2)c2ccccc2)c2ccccc2)cc1` the inhibition was 24% (cell-free assay; 10 µM).
The inhibition of `Clc1ccc2c(C3CCN(CCc4c[nH]c5ccccc45)CC3)c[nH]c2c1` is reported as 100% (ligand displacement; radioligand; 10 µM).
For `COCc1c(-c2cc3cc(C)cc(OC)c3s2)c2c(N)ncnn2c1CN1CCNC(=O)C1`, the inhibition was 10% (ligand displacement; radioligand; 10 µM).
